ChEMBL document CHEMBL1817575, “Extended targeting potential and improved synthesis of Microcin C analogs as antibacterials” (Bioorg Med Chem, 2011)
Calls of active or inactive are those of the source. No cut-off for these calls is given here. Residues, ends and D or L forms follow the SMILES beside them. *: point of attachment. X7 = CC[C@H](C)[C@H](N*)C(=O)NS(=O)(=O)OC[C@H]1O[C@@H](n2cnc3c(N)ncnc32)[C@H](O)[C@@H]1O; NHTrityl = c1ccc(C(N*)(c2ccccc2)c2ccccc2)cc1; Pbf = Cc1c(C)c(S(=O)(=O)*)c(C)c2c1OC(C)(C)C2; tBu = CC(C)(C)*; For = O=C*

Columns and labels:
Escherichia coli [1] = test: Antibacterial activity against Escherichia coli Ara-Yej (BW39758) at <= 0.63 uM after 8 hrs; format: functional, organism-based
How it was run: (§1)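 Overnight LB cultures were regrown in fresh LB, with or without 5 mM L-arabinose, to OD600 0.1. Compounds were serially titrated in 96-well plates in LB with or without 5 mM L-arabinose, and cells were added. Plates were incubated at 37 °C, and growth inhibition was read as OD600 after 8 h.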

Escherichia coli [2] = test: Antibacterial activity against yej or pepA,B,N-genes disrupted Escherichia coli after 8 hrs; format: functional, organism-based; how it was run: as §1

`CC[C@H](C)[C@H](NC(=O)[C@H](C)NC(=O)[C@H](CC(=O)NC(c1ccccc1)(c1ccccc1)c1ccccc1)NC(=O)CNC(=O)[C@@H](NC(=O)[C@H](CCCNC(=N)NS(=O)(=O)c1c(C)c(C)c2c(c1C)CC(C)(C)O2)NC(=O)[C@H](CCSC)NC=O)[C@@H](C)OC(C)(C)C)C(=O)NS(=O)(=O)OC[C@H]1O[C@@H](n2cnc3c(N)ncnc32)[C@H](O)[C@@H]1O` (For-MR(Pbf)T(tBu)GD(NHTrityl)A-X7) was tested, and the Activity (Escherichia coli [1]) was “Active” and the Activity (Escherichia coli [2]) was “inactive”.
